Bioassay records as filed in PubChem BioAssay.
NR2E3 ag-1: NR2E3 agonists in two-hybrid cells, primary screen, cell-based, luminescence, CHO-S, Gal4-NCOR/VP16-NR2E3; Photoreceptor-specific nuclear receptor (Homo sapiens), Q9Y5X4; luciferase; inhibition of corepressor binding, % at 3.98 µM; 360,000 compounds, 0.35% hits;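 active = inhibition above the mean of all tested compounds plus 3 SD, cut at about 70% in these data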;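 also: 0% = DMSO with NR2E3 transfected cells and 100% = cells lacking NR2E3 construct; higher means lower luciferase signal from less NR2E3 corepressor binding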
NR2E3 ag-2: inhibitors of NR2E3-RetCOR corepressor binding, primary screen, NR2E3 agonist project, biochemical, TR-FRET, GST-NR2E3, biotin-RetCOR; Photoreceptor-specific nuclear receptor (Homo sapiens), Q9Y5X4; 1536-well; inhibition of corepressor binding, % at 4.78 µM; 320,000 compounds, 0.12% hits;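 active = percent inhibition above the cutoff of mean plus 3 SD of all tested compounds, set per screening campaign, cut at about 20% in these data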;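 also: 0% = DMSO wells and 100% = biotin wells as full block of FRET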
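System: GST-tagged NR2E3 plus biotinylated RetCOR corepressor; Amount: 1.35 nM GST-tagged NR2E3 final; Dosing: single nominal compound dose of 4.8 µM; Schedule: 5 h incubation at 4 °C; Technique: TR-FRET with europium anti-GST and streptavidin-D2, 340 nm excitation; Controls: biotin wells as high control, 0.6% DMSO wells as low control.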
MsrA act: bovine MsrA enzyme activators, primary screen, biochemical, absorbance, HTS. activation, % at 10.6 µM. 360,000 compounds, 0.3% hits. Methionine sulfoxide reductase A (Bos taurus). purified bovine MsrA, absorbance read-out; in the data active = activation above about 7.5%;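 also: 0% = vehicle and 100% = reference activator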
GalR3 antagonist: GalR3 antagonists in HEK293 cells, primary screen, cell-based, fluorescence readout; Galanin receptor type 3 (Homo sapiens), O60755; HEK293 GalR3-CNG cAMP membrane potential fluorescence; galR3 body fused to GalR1 C-terminus; inhibition, % at 3 µM; 360,000 compounds, 0.44% hits;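 active = inhibition above the screen-wide average plus 3 SD, cut at about 13% in these data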;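 also: forskolin and galanin both at EC90 stimulate the cells; cAMP rise reported by CNG channel membrane potential dye signal; 0% = forskolin plus galanin with DMSO and 100% = forskolin alone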
Target sequence (O60755 1-299 limits assumed): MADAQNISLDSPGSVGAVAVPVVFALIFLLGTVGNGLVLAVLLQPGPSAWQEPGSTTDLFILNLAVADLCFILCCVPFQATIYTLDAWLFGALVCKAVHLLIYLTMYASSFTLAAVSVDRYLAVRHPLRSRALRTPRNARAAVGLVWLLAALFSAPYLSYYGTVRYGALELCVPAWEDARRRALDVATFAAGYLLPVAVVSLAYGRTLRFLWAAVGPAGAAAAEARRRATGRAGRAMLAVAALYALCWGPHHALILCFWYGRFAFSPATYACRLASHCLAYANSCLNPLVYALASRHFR
NadD block: inhibitors of S. aureus NadD, primary screen, biochemical, colorimetric, uHTS | purified NadD enzyme, colorimetric absorbance read-out | inhibition, % at 20 µM | 360,000 compounds, 0.78% hits | AID 602399, 2012; in the data active = inhibition above about 26%
MsrA inh: bovine MsrA enzyme inhibitors, primary screen, biochemical, absorbance, HTS | purified bovine MsrA, absorbance read-out | inhibition, % at 15.5 µM | 360,000 compounds, 0.75% hits | AID 651718, 2012; in the data active = inhibition above about 4.5%;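 also: 0% = vehicle wells with enzyme and 100% = reference inhibitor wells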
MsrA activ conf: bovine MsrA activators, retest, confirmation, biochemical, absorbance, HTS; shares compounds with MsrA act; purified bovine MsrA, absorbance read-out; activation, % at 10.6 µM; 1,000 compounds, 12% hits; AID 602270, 2012; in the data active = activation above about 4%;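 also: enzyme coupled to thioredoxin and thioredoxin reductase with NADPH; 0% = vehicle wells and 100% = reference activator wells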
The depositor's hits bear a star; · = no result given; ! = not confirmed by another sample. Shown are actives, neighbours in structure and some others; about 2.5% of the full set was active somewhere.

SMILES | NR2E3 ag-1 | NR2E3 ag-2 | MsrA act | GalR3 antagonist | NadD block | MsrA inh | MsrA activ conf
CCOc1ccc(NC(=O)CSCc2cnn(-c3ccccc3)c2-n2cccc2)cc1 | -6 | 2 | 8.8* | -3 | -13 | 0 | 1
COc1ccc(Cn2nnnc2C(CC(C)C)N2CCC(C(N)=O)CC2)cc1 (stereo unspecified) | 0 | 4 | 0 | -3 | 4 | 1 | ·
Cc1ccc(NC(=S)N/N=C/c2ccc([N+](=O)[O-])s2)cc1 | 8 | -3 | 9.2* | -3 | -3 | 1 | 2
COc1cccc(N2CC(C(=O)Nc3nnc(SCC(=O)N4CCCC4)s3)CC2=O)c1 (stereo unspecified) | -31 | -1 | -3 | -4 | 2 | 0 | ·
COc1ccc(C(=O)CSc2nc3ccccc3n2CC(=O)NC(C)(C)C)cc1 | -14 | -3 | 9.7* | -4 | 4 | 0 | -1
Cc1cccc(CCNC(=O)CC2C(=O)NCCN2CC2CCCCC2)n1 (stereo unspecified) | 0 | 0 | 0 | -7 | 0 | 0 | ·
Cc1ccc(C)c(N2CCN(S(=O)(=O)c3c(C(=O)N4CCCCC4)c(C)n(C)c3C)CC2)c1 | 11 | 1 | 8.2* | -5 | -5 | 1 | -2
O=C(Nc1cccc(Cl)c1)c1nc[nH]c1C(=O)NCc1ccccc1 | -3 | 2 | -12 | -6 | 7 | 1 | ·
COc1cccc2c3c(c(C)nc12)CCN3c1ccccc1 | 10 | 2 | -2 | -11 | -6 | 2 | ·
O=C(O)CCC(=O)c1ccc(C2CCCCCC2)cc1 | -97 | · | 13* | -6 | -4 | 1 | 1
CCC(CO)NCc1cc(OC)c(OCC(=O)NCCc2ccccc2)cc1Br (stereo unspecified) | -43 | 5 | 9.0* | -2 | -4 | 0 | -1
CC12CN(C(=O)c3ccccc3)C3(C#N)CC1CCC23C (stereo unspecified) | 4 | 2 | 13* | 0 | 0 | -1 | 0
CCCCCC(=O)N/N=C/c1ccco1 | -7 | 4 | -3 | -2 | 1 | -1 | ·
O=C(NCSc1ccnc(SCNC(=O)c2ccc(F)cc2)n1)c1ccc(F)cc1 | -27 | 1 | 8.5* | -2 | -1 | 1 | 2
N#CCc1ccc(-c2cccc3nccn23)cc1 | -22 | · | 1 | -7 | 4 | 2 | ·
CCCOc1ccc(-c2nc(=S)[nH][nH]2)cc1 | -73 | -3 | 9.2* | 3 | 2 | 1 | 3
COc1ccc(NC(=O)NC(C)c2ccccc2)cc1 (stereo unspecified) | -2 | · | 17* | 2 | -3 | -1 | -1
Cc1ccc(Cn2nnc3c(=O)[nH]c(C4CCN(C(=O)Cc5cccs5)CC4)nc32)cc1 | -16 | 0 | 7.7* | 0 | 2 | 0 | 0
CCN1CCN(C(=O)c2ccc3c(=O)n(C4CCCC4)c(=S)[nH]c3c2)CC1 | 3 | 1 | 8.8* | -3 | -2 | 1 | 0
CC(NC(=O)c1ccc(CS(=O)(=O)c2ccc(Cl)cc2)o1)c1ccc2c(c1)OCCO2 (stereo unspecified) | 0 | 0 | 8.6* | -4 | -9 | 0 | -2
O=C(NC1CC1)C1=C[C@@H](c2ccc(C(F)(F)F)cc2)C[C@@H](OCc2ccc(CO)cc2)O1 | 0 | 0 | 8.1* | -4 | -10 | 1 | 3
Cc1onc(-c2ccccc2Cl)c1C(=O)N1CCN(c2cccc(Cl)c2)CC1 | -45 | 1 | 0 | -5 | 5 | 0 | ·
COc1ccc(C(C)=O)cc1Cn1c(C)c(C(=O)NCc2cccc(Cl)c2)sc1=O | 27 | · | 2 | 2 | -4 | 1 | ·
Cc1cccc(NNC(=S)Nc2c(C)cccc2C)c1 | -25 | -3 | 8.0* | -8 | -3 | 1 | 1
Cc1cccc(N2C(=O)C3CC3C2=O)c1 (stereo unspecified) | 4 | 0 | -4 | 2 | -4 | 0 | ·
SMILES | NR2E3 ag-1 | NR2E3 ag-2 | MsrA act | GalR3 antagonist | NadD block | MsrA inh | MsrA activ conf
COc1ccc(OC)c2nc3c(C(=O)NCCN(C)C)cccc3nc12 | -35 | · | 21* | -1 | -1 | 0 | 12*
O=C(CC1CCCCC1)Nc1ccc(-c2ccc3nncn3n2)cc1 | -18 | 2 | 7.7* | -2 | -5 | 0 | -1
C=CCC(CC)C(=O)NC(=O)N1CCCc2ccccc21 (stereo unspecified) | -24 | 0 | 12* | -12 | -8 | 0 | -1
CCN1CCN(Cc2ccc(NC(=O)c3ccc(C)c(NC(=O)C[C@@H]4NC(=O)[C@H](Cc5ccccc5)NC4=O)c3)cc2C(F)(F)F)CC1 | -18 | 1 | 7.7*! | 0 | -9 | 1 | -3
CNC(=O)COC(=O)c1cc(-c2ccco2)nc2ccccc12 | 5 | 0 | -3 | -4 | -2 | 2 | ·
O=C(NCCN1CCOCC1)c1ccccc1Cl | 0 | · | 17* | -9 | 1 | 0 | -1
Fc1ccccc1COc1cccc(/C=N/n2cnnc2)c1 | -52 | -2 | -4 | -4 | -5 | 0 | ·
CCCCNC(=O)N(C)c1nncnc1C(=O)NC | 17 | 1 | -13 | -3 | 2 | -1 | ·
COC(=O)C(C)Sc1ncnc2c1nnn2-c1ccc(F)cc1 (stereo unspecified) | -86 | 1 | 3 | 1 | -9 | 0 | ·
CC(N)c1csc(Nc2ccc(C(=O)NCCO)cc2)n1 (stereo unspecified) | -73 | · | 0 | -6 | -1 | 3 | ·
Cc1ccccc1C1(O)c2ccccc2-c2ccccc21 | 14 | · | 0 | -5 | -1 | 0 | ·
CC(C)Cn1cc(C(=O)NCCCN2CCC(C)CC2)c2c3ccccc3n(C)c2c1=O | -1 | 4 | -4 | 0 | -9 | 2 | ·
COc1cc(NC(=O)c2cc(-c3cc(F)ccc3OC(C)C)n[nH]2)cc(OC)c1OC | -6 | · | 9.4* | -6 | -3 | 0 | -1
CC(=O)Nc1ccc2cc3ccc(NC(C)=O)cc3nc2c1 | -1 | -15 | 1 | 0 | 0 | 2 | ·
